Data reported in ChEMBL document CHEMBL3112444, “Synthesis and anticancer activity of focused compound libraries from the natural product lead, oroidin” (2014).

Assays:
[1] = Cytotoxicity against mouse SMA cells assessed as growth inhibition at 25 uM after 72 hrs by MTT assay relative to control; type: functional; conditions: read-out: GI
In short: (§1)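 Cells in logarithmic growth kept in DMEM with 10% FBS, 10 mM sodium bicarbonate, penicillin 100 IU/mL, glutamine 4 mM, at 37 °C under 5% CO2. Plated in duplicate at 2500–4000 cells/well. Compound (30 mM DMSO stock) added 24 h after plating. MTT read at 540 nm after 72 h exposure.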

[2] = Cytotoxicity against mouse SMA cells assessed as growth inhibition after 72 hrs by MTT assay; type: functional; in short: as §1
A-431 [3] = experiment: Cytotoxicity against human A431 cells assessed as growth inhibition after 72 hrs by MTT assay; type: functional; conditions: A-431, 72 h; in short: as §1
A2780 [4] = experiment: Cytotoxicity against human A2780 cells assessed as growth inhibition after 72 hrs by MTT assay; type: functional; conditions: A2780, 72 h; in short: as §1
[5] = Cytotoxicity against human SJ-G2 cells assessed as growth inhibition after 72 hrs by MTT assay; type: functional; conditions: SJ-G2, 72 h; in short: as §1
HT-29 [6] = experiment: Cytotoxicity against human HT-29 cells assessed as growth inhibition after 72 hrs by MTT assay; type: functional; conditions: HT-29, 72 h; in short: as §1
MCF7 [7] = experiment: Cytotoxicity against human MCF7 cells assessed as growth inhibition after 72 hrs by MTT assay; type: functional; conditions: MCF7, 72 h; in short: as §1
SW480 [8] = experiment: Cytotoxicity against human SW480 cells assessed as growth inhibition after 72 hrs by MTT assay; type: functional; conditions: SW480, 72 h; in short: as §1
[9] = Cytotoxicity against human H460 cells assessed as growth inhibition at 25 uM after 72 hrs by MTT assay relative to control; type: functional; conditions: NCI-H460, 72 h, read-out: GI; in short: as §1
[10] = Cytotoxicity against human SJ-G2 cells assessed as growth inhibition at 25 uM after 72 hrs by MTT assay relative to control; type: functional; conditions: SJ-G2, 72 h, read-out: GI; in short: as §1
A-431 [11] = experiment: Cytotoxicity against human A431 cells assessed as growth inhibition at 25 uM after 72 hrs by MTT assay relative to control; type: functional; conditions: A-431, 72 h, read-out: GI; in short: as §1
[12] = Cytotoxicity against human U87 cells assessed as growth inhibition at 25 uM after 72 hrs by MTT assay relative to control; type: functional, U-87MG ATCC; conditions: U-87 MG, read-out: GI; in short: as §1
[13] = Cytotoxicity against human MIA cells assessed as growth inhibition at 25 uM after 72 hrs by MTT assay relative to control; type: functional; conditions: read-out: GI; in short: as §1
HT-29 [14] = experiment: Cytotoxicity against human HT-29 cells assessed as growth inhibition at 25 uM after 72 hrs by MTT assay relative to control; type: functional; conditions: HT-29, 72 h, read-out: GI; in short: as §1
[15] = Cytotoxicity against human BE(2)-C cells assessed as growth inhibition after 72 hrs by MTT assay; type: functional; in short: as §1
DU-145 [16] = experiment: Cytotoxicity against human DU145 cells assessed as growth inhibition at 25 uM after 72 hrs by MTT assay relative to control; type: functional; conditions: DU-145, 72 h, read-out: GI; in short: as §1
[17] = Cytotoxicity against human H460 cells assessed as growth inhibition after 72 hrs by MTT assay; type: functional; conditions: NCI-H460, 72 h; in short: as §1
[18] = Cytotoxicity against human BE(2)-C cells assessed as growth inhibition at 25 uM after 72 hrs by MTT assay relative to control; type: functional; conditions: read-out: GI; in short: as §1
SW480 [19] = experiment: Cytotoxicity against human SW480 cells assessed as growth inhibition at 25 uM after 72 hrs by MTT assay relative to control; type: functional; conditions: SW480, 72 h, read-out: GI; in short: as §1
[20] = Cytotoxicity against human U87 cells assessed as growth inhibition after 72 hrs by MTT assay; type: functional, U-87MG ATCC; conditions: U-87 MG; in short: as §1
MCF7 [21] = experiment: Cytotoxicity against human MCF7 cells assessed as growth inhibition at 25 uM after 72 hrs by MTT assay relative to control; type: functional; conditions: MCF7, 72 h, read-out: GI; in short: as §1
DU-145 [22] = experiment: Cytotoxicity against human DU145 cells assessed as growth inhibition after 72 hrs by MTT assay; type: functional; conditions: DU-145, 72 h; in short: as §1
A2780 [23] = experiment: Cytotoxicity against human A2780 cells assessed as growth inhibition at 25 uM after 72 hrs by MTT assay relative to control; type: functional; conditions: A2780, 72 h, read-out: GI; in short: as §1
[24] = Cytotoxicity against human MIA cells assessed as growth inhibition after 72 hrs by MTT assay; type: functional; in short: as §1

Row | SMILES | inhibition of growth at 25 µM [1] [%] | GI50 [2] [µM] | GI50 (A-431 [3]) [µM] | GI50 (A2780 [4]) [µM] | GI50 [5] [µM] | GI50 (HT-29 [6]) [µM] | GI50 (MCF7 [7]) [µM] | GI50 (SW480 [8]) [µM] | inhibition of growth at 25 µM [9] [%] | inhibition of growth at 25 µM [10] [%] | inhibition of growth at 25 µM (A-431 [11]) [%] | inhibition of growth at 25 µM [12] [%] | inhibition of growth at 25 µM [13] [%] | inhibition of growth at 25 µM (HT-29 [14]) [%] | GI50 [15] [µM] | inhibition of growth at 25 µM (DU-145 [16]) [%] | GI50 [17] [µM] | inhibition of growth at 25 µM [18] [%] | inhibition of growth at 25 µM (SW480 [19]) [%] | GI50 [20] [µM] | other results
1 | O=C(NCc1ccc(Cl)cc1)c1cc(Br)c(Br)[nH]1 | 79 | 16 | 24 | 13 | 28 | 13 | 14 | 36 | 57 | 42 | 37 | 30 | 63 | 95 | 32 | 40 | 28 | 24 | 11 | 34 | inhibition of growth at 25 µM (MCF7 [21]): > 100%; GI50 (DU-145 [22]): 27 µM; inhibition of growth at 25 µM (A2780 [23]): 86%; GI50 [24]: 22 µM
2 | O=C(NCc1ccccc1)c1cc(Br)c(Br)[nH]1 | 61 | 25 | 22 | 14 | 11 | 4.6 | 11 | > 50 | 43 | 95 | 56 | 31 | 33 | > 100 | 4.8 | 52 | 35 | > 100 | 33 | > 50 | inhibition of growth at 25 µM (MCF7 [21]): > 100%; GI50 (DU-145 [22]): 33 µM; inhibition of growth at 25 µM (A2780 [23]): 84%; GI50 [24]: > 50 µM
3 | Nc1ncc(/C=C/CNC(=O)c2cc(Br)c(Br)[nH]2)[nH]1 [OROIDIN] | 15 | > 50 | > 50 | 24 | > 50 | > 50 | 42 | > 50 | 7 | < 0 | 6 | 3 | 21 | 31 | > 50 | 23 | > 50 | 6 | 8 | > 50 | inhibition of growth at 25 µM (MCF7 [21]): 27%; GI50 (DU-145 [22]): > 50 µM; inhibition of growth at 25 µM (A2780 [23]): 51%; GI50 [24]: > 50 µM
